The text below walks through data of ChEMBL document CHEMBL4196106, “From Naproxen Repurposing to Naproxen Analogues and Their Antiviral Activity against Influenza A Virus” (J Med Chem, 2018).

Activity calls are given as the source filed them. No cut-off for these calls is given here.

Series [1] concerns Influenza A virus. As to the kind of experiment: Stabilization of Influenza A virus nucleoprotein assessed as melting temperature at 5 to 15 uM measured for 10 mins.
The subject of the next series is MDCK. Put plainly: Inhibition of nucleoprotein/polymerase acidic protein (1 to 27 residues) interaction in Influenza A virus (A/WSN/1933 (H1N1)) infected in MDCK cells by Western blot analysis. The format is cell-based. The method in brief: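 MDCK cells were infected with A/WSN/33 at MOI 2 for 18 h and lysed in PBS with protease inhibitors and 0.5% NP40 by freezing; nucleic acids were not digested. Streptavidin beads loaded with 250 µM biotinylated PA(1-27) were incubated with the lysate 18 h at 4 °C, with or without compound. Bound NP was detected by anti-NP monoclonal western blot.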
Background: Immunoblotting shows a protein as a band on a membrane.

Series [2] deals with Influenza A virus. Put plainly: Inhibition of Influenza A virus nucleoprotein/polymerase acidic protein (1 to 27 residues) complex formation at 100 nM by surface plasmon resonance analysis. The method in brief:
(§1)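 Biotinylated PA(1-27) was captured on the chip at about 1500 RU, with a scrambled peptide on the same chip at similar RU. NP (12–2500 nM), alone or as NP-DNA complex, was injected with or without compound up to 50 µM. Running buffer was 20 mM Tris-HCl pH 7.4, 300 mM NaCl, 0.005% P20, at 25 °C and 30 µl/min. Regeneration used guanidinium chloride then 10 mM NaOH.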
Background: SPR reads the build-up and loss of mass on a sensor chip optically.

Series [3] in a line: (§2) Inhibition of Influenza A virus nucleoprotein/polymerase acidic protein (1 to 27 residues) complex formation in presence of DNA by surface plasmon resonance analysis. The method in brief:
as §1

The subject of series [4] is Influenza A virus. The series is described as §2. The essentials: as §1
The subject of series [5] is Influenza A virus. Put plainly: Antiviral activity against Influenza A virus (A/WSN/1933(H1N1)) infected in MDCK cells at MOI of 10^-3 assessed as decrease in viral load after 48 hrs by crystal violet staining-based plaque assay. The format is functional, organism-based. The essentials: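 Serum-starved MDCK cells, 0.32 x 10^6 per well, were infected with A/WSN/33 at MOI 10^-3 (multi-cycle). Compound (0.1–500 µM) or vehicle was added immediately after adsorption. After 48 h, titres in clarified supernatant were read by plaque assay with crystal violet. Runs were in triplicate, repeated at least twice, and IC50 came from a dose-response fit.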

Series [6] is described as follows: Selectivity index, ratio of CC50 for MDCK cells to IC50 for Influenza A virus (A/WSN/1933(H1N1)) infected in MDCK cells at MOI of 10^-3 after 48 hrs. The format is toxicity, cell-based. The settings on record: dog, read-out: Ratio CC50/IC50.
A short description of series [7]: Safety index, ratio of compound CC50 to naproxen CC50 for MDCK cells by MTT assay. Format: ADME, cell-based, Canis lupus familiaris. As to conditions: dog. (Formazan colour is commonly taken as a measure of viable cells.)
A short description of series [8]: Selectivity index, ratio of CC50 for human A549 cells to IC50 for Influenza A virus (A/Udorn/1972 (H3N2)) after 18 hrs. The format is toxicity. The settings on record: read-out: Ratio CC50/IC50.
The test system of series [9] is Influenza A virus. Put plainly: Antiviral activity against Influenza A virus (A/Udorn/1972 (H3N2)) infected in MDCK cells at MOI of 10^-3 assessed as decrease in viral load after 18 hrs by crystal violet staining-based plaque assay. Format: functional, organism-based.
Series [10] can be described thus: Selectivity index, ratio of CC50 for MDCK cells to IC50 for Influenza A virus (A/Udorn/1972 (H3N2)) infected in MDCK cells at MOI of 2 after 18 hrs. Format: toxicity, cell-based. As to conditions: dog, read-out: Ratio CC50/IC50.
Series [11] has as its system Influenza A virus. Put plainly: Antiviral activity against pandemic Influenza A virus (A/Netherlands/602/09(H1N1)) infected in MDCK cells at MOI of 10^-3 assessed as decrease in viral load after 18 hrs by immunofluorescence analysis. The format is functional, organism-based.
A short description of series [12]: Selectivity index, ratio of CC50 for MDCK cells to IC50 for pandemic Influenza A virus (A/Netherlands/602/09(H1N1)) infected in MDCK cells at MOI of 10^-3 after 18 hrs. The format is toxicity, cell-based. As to conditions: dog, read-out: Ratio CC50/IC50.
Another series relates to A549. As to the kind of experiment: Downregulation of COX2 level in human A549 cells infected with Influenza A virus at MOI of 2 at 100 uM after 18 hrs in presence of gamma-ATP by immunofluorescence analysis. As to conditions: a549, 18 h. Format: cell-based. The essentials:
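A549 cells were pretreated with compound for 30 min, then either infected with IAV at MOI 2 for 18 h or activated with 100 µM γ-ATP for 1 h with or without compound. Cells were fixed in 3% PFA and permeabilised with 0.1% triton. COX2 was immunostained overnight with a primary antibody and detected with an Alexa 647 secondary.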

Series [13] relates to Influenza A virus. Put plainly: Antiviral activity against Influenza A virus (A/Puerto Rico/8/1934(H1N1)) infected in C57BL/6J mouse assessed as recovery of weight loss at 1 mg/mouse/day, ip qd treated up to day 2 starting at 5 to 10 mins post infection measured up to day 12 relative to control. Format: functional. The method in brief: (§3)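 Intranasal A/PR/8/34 challenge at 500 PFU in female C57BL/6J mice, 5–6 weeks old, under ketamine/xylazine. Dosing was i.p. once daily on days 0, 1 and 2, starting 5–10 min post-inoculation; 1 mg/mouse is 50 mg/kg and 8 mg/mouse is 400 mg/kg. There were 10 mice per group, with saline vehicle. Survival and body weight were scored daily, with 20% weight loss as the mortality endpoint.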

Series [14] relates to Influenza A virus. As to the kind of experiment: Antiviral activity against Influenza A virus (A/Puerto Rico/8/1934(H1N1)) infected in ip dosed C57BL/6J mouse assessed as increase in mouse survival administered once daily treated up to day 2 starting at 5 to 10 mins post infection. The format is functional, organism-based. The method in brief:
as §3

The test system of series [15] is Influenza A virus. Put plainly: Antiviral activity against Influenza A virus (A/Puerto Rico/8/1934(H1N1)) infected in C57BL/6J mouse assessed as survival at 1 to 8 mg/mouse/day, ip qd treated up to day 2 starting at 5 to 10 mins post infection measured at day 12 relative to control. The format is functional. The essentials: as §3
Series [16] relates to Influenza A virus. As to the kind of experiment: Antiviral activity against Influenza A virus (A/Puerto Rico/8/1934(H1N1)) infected in C57BL/6J mouse assessed as increase in mouse survival at 8 mg/mouse/day, ip qd treated up to day 2 starting at 5 to 10 mins post infection measured at day 12. The format is functional, organism-based. The method in brief: as §3
Series [17] relates to Influenza A virus. As to the kind of experiment: Antiviral activity against Influenza A virus (A/Puerto Rico/8/1934(H1N1)) infected in C57BL/6J mouse assessed as recovery of weight loss at 8 mg/mouse/day, ip qd treated up to day 2 starting at 5 to 10 mins post infection measured up to day 12 relative to control. Format: functional. The essentials: as §3
For series [18], the system named is Influenza A virus. Put plainly: Antiviral activity against Influenza A virus (A/Puerto Rico/8/1934(H1N1)) infected in C57BL/6J mouse assessed as recovery of weight loss at 8 mg/mouse/day, ip qd […] starting at 5 to 10 mins post infection measured up to day 12. The format is functional, organism-based.
Series [19] relates to Influenza A virus. Put plainly: Antiviral activity against Influenza A virus (A/Puerto Rico/8/1934(H1N1)) infected in C57BL/6J mouse assessed as decrease in viral load in bronchoalveolar lavage at 1 mg/mouse/day, ip qd treated up to day 2 starting at 5 to 10 mins post infection relative to control. Format: functional. The essentials: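 Female C57BL/6J mice, 5–6 weeks old, were anaesthetised with ketamine/xylazine (43/5 mg/kg) and inoculated intranasally with A/PR/8/34 at 500 PFU. Treatment was i.p. once daily on days 0, 1 and 2, starting 5–10 min after inoculation; 1 mg/mouse is 50 mg/kg and 8 mg/mouse is 400 mg/kg. BAL infectious titre was measured by plaque assay against saline-treated mice.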

Regarding `COc1ccc2cc(-c3c(C(=O)[O-])cccc3C(=O)[O-])ccc2c1.[Na+].[Na+]`, the Tm with Influenza A virus [1] stood at 46 °C. In the series with MDCK, the “inhibition (active/not active)” value is “Active”. Also, the inhibition result in the series with Influenza A virus [2] is “Active”. For the same compound, the half-maximal inhibitory concentration (IC50) (usually the concentration that gives 50% inhibition) in [3] came to 30 nM; in the series with Influenza A virus [5], 2900 nM; with Influenza A virus [9], 2000 nM; with Influenza A virus [11] it was 1800 nM. Also, the inhibition entry in the series on Influenza A virus [4] was “Dose-dependent effect”. Besides, the selectivity ratio at 48 h in [6] fell in the range of 4480 to 5200. For the same compound, the selectivity ratio in series [7] was 10. For the same compound, the selectivity ratio at 18 h in series [8] stood at 520; in series [10] it was 650; in series [12] it was 7220. The Activity entry was “Non-Toxic” with A549, “>=95%” with Influenza A virus [13], “Dose-dependent effect” in the series on Influenza A virus [14] and 5% with Influenza A virus [17]. In the series on Influenza A virus [15], the Survival came out at 70%. In addition, the result in the series with Influenza A virus [16] and in the series with Influenza A virus [18] was Active. In addition, the “fold change (FC)” value with Influenza A virus [19] came to 6.
